# ChEMBL document CHEMBL3576824, “Phenolic diterpenoid derivatives as anti-influenza a virus agents” (ACS Med Chem Lett, 2015)
# Activity calls are given as the source filed them.
# Tested on: Influenza A virus
# Assay: Antiviral activity against oseltamivir/amantadine-resistant Influenza A virus (A/Puerto Rico/8/1934(H1N1)) infected in MDCK cells assessed as protection against virus-induced cytocidal effect after 48 hrs by CellTiter-Glo assay
# Format: functional, organism-based
# Settings: Influenza A virus, A/Puerto Rico/8/1934(H1N1), MDCK, 48 h; read-out: EC50
# How it was run: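 Cytocidal protection assay in MDCK cells. EC50 is the concentration (μM) protecting cells by 50% from the virus's cytocidal effect, given as mean ± SD from at least three independent tests.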
row,Compound,EC50 [µM]
1,C[C@]1(C(=O)O)CCC[C@]2(C)c3cc(OC(=O)CCC(=O)O)ccc3CC[C@@H]12,18.7
2,COC(=O)[C@@]1(C)CCC[C@]2(C)c3cc(OC(=O)C4CC4)ccc3CC[C@@H]12,0.15
3,COC(=O)[C@@]1(C)CCC[C@]2(C)c3cc(OC)ccc3C(=O)C[C@@H]12,3.6
4,C=CC(=O)Oc1ccc2c(c1)[C@@]1(C)CCC[C@](C)(C(=O)OCc3ccccc3)[C@@H]1CC2,0.48
5,COC(=O)[C@@]1(C)CCC[C@]2(C)c3cc(OC(=O)C(C)C)ccc3CC[C@@H]12,0.32
6,C[C@]1(C(=O)OCc2ccccc2)CCC[C@]2(C)c3cc(OC(=O)CCC(=O)O)ccc3CC[C@@H]12,> 6.5
7,COC(=O)[C@@]1(C)CCC[C@]2(C)c3cc(OC(=O)CCCCCBr)ccc3CC[C@@H]12,0.19
8,COC(=O)[C@@]1(C)CCC[C@]2(C)c3cc(OC(C)=O)ccc3CC[C@@H]12,0.14
9,COC(=O)[C@@]1(C)CCC[C@]2(C)c3cc(OC(=O)CCCC(=O)O)ccc3CC[C@@H]12,0.37
10,CC(C)c1c(O)ccc2c1CC[C@H]1C(C)(C)CCC[C@]21C [TOTAROL],3.5
11,CNC(=O)[C@@]1(C)CCC[C@]2(C)c3cc(O)ccc3CC[C@@H]12,> 34.8
12,COC(=O)[C@@]1(C)CCC[C@]2(C)c3cc(OC(=O)CCBr)ccc3CC[C@@H]12,0.21
13,COC(=O)[C@@]1(C)CCC[C@]2(C)c3cc(OC(=O)CCC(=O)O)ccc3CC[C@@H]12,0.18
14,COC(=O)[C@@]1(C)CCC[C@]2(C)c3cc(O)ccc3CC[C@@H]12,0.16
15,COC(=O)[C@@]1(C)CCC[C@]2(C)c3cc(OC(=O)CCCCBr)ccc3CC[C@@H]12,0.42
16,COC(=O)[C@@]1(C)CCC[C@]2(C)c3cc(OC(=O)CCCBr)ccc3CC[C@@H]12,0.57
17,C=CC(=O)Oc1ccc2c(c1)[C@@]1(C)CCC[C@](C)(C(=O)OC)[C@@H]1CC2,0.64
18,COC(=O)[C@@]1(C)CCC[C@]2(C)c3cc(OC)ccc3CC[C@@H]12,0.73
19,COC(=O)[C@@]1(C)CCC[C@]2(C)c3cc(OC(=O)C(C)F)ccc3CC[C@@H]12 (stereo not given in full),0.15
20,COC(=O)[C@@]1(C)CCC[C@]2(C)c3cc(OCCC(=O)O)ccc3CC[C@@H]12,> 25
21,C=CC(=O)Oc1ccc2c(c1)[C@@]1(C)CCC[C@](C)(C(=O)NC)[C@@H]1CC2,> 29.3
22,CCOC(=O)C1=C[C@@H](OC(CC)CC)[C@H](NC(C)=O)[C@@H](N)C1 [OSELTAMIVIR],> 20
23,C[C@]1(C(=O)OCc2ccccc2)CCC[C@]2(C)c3cc(O)ccc3CC[C@@H]12,1.59
24,C[C@]1(C(=O)O)CCC[C@]2(C)c3cc(O)ccc3CC[C@@H]12 [PODOCARIC ACID],18.2
25,NC12CC3CC(CC(C3)C1)C2 [AMANTADINE],> 20

# Same assay, conditions: mdck
row,Compound,EC50
1,C[C@]1(C(=O)OCc2ccccc2)CCC[C@]2(C)c3cc(OCCC(=O)O)ccc3CC[C@@H]12,Not Active

# Tested on: Influenza A virus (A/Puerto Rico/8/1934(H1N1))
# Assay: Inhibition of oseltamivir/amantadine-resistant Influenza A virus (A/Puerto Rico/8/1934(H1N1)) hemagglutinin-mediated hemolysis of chicken RBC preincubated with virus for 30 mins followed by RBC addition measured after 30 mins by microplate reader analysis
# Settings: not given
# How it was run: (§1)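 Erythrocyte-virus-compound mixture incubated at 37 °C for 30 min, then acidified to pH 5.2 with 0.15 M sodium acetate buffer to trigger HA-mediated hemolysis. OD540 of supernatants was measured. Hemolysis without compound is defined as 100%. Values are averages of two independent tests.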
row,Compound,inhibition
1,C=CC(=O)Oc1ccc2c(c1)[C@@]1(C)CCC[C@](C)(C(=O)OC)[C@@H]1CC2,Dose-dependent effect

# Tested on: Influenza A virus
# Assay: Antiviral activity against oseltamivir/amantadine-resistant Influenza A virus (A/Puerto Rico/8/1934(H1N1)) assessed as inhibition of viral infectivity in MDCK cells at 10 uM after 6 hrs by FITC conjugated anti-NP antibodies/DAPI staining-based confocal microscopic analysis
# Format: functional, organism-based
# Settings: not given
# How it was run: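 MDCK cells were infected at MOI = 1 in the presence of 10 μM compound for 6 h. Infected cells were stained with FITC-conjugated anti-NP antibody, with DAPI as nuclear stain, and imaged by confocal microscopy. Infected cells without compound served as control.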
row,Compound,inhibition
1,CC(C)c1c(O)ccc2c1CC[C@H]1C(C)(C)CCC[C@]21C [TOTAROL],Active
2,COC(=O)[C@@]1(C)CCC[C@]2(C)c3cc(OC(=O)CCBr)ccc3CC[C@@H]12,Active

# Tested on: Influenza A virus (A/Puerto Rico/8/1934(H1N1))
# Assay: Inhibition of oseltamivir/amantadine-resistant Influenza A virus (A/Puerto Rico/8/1934(H1N1)) hemagglutinin-mediated hemolysis of chicken RBC at 10 uM preincubated with virus for 30 mins followed by RBC addition measured after 30 mins by microplate reader analysis
# Settings: not given
# How it was run: as §1
row,Compound,inhibition
1,CCOC(=O)C1=C[C@@H](OC(CC)CC)[C@H](NC(C)=O)[C@@H](N)C1 [OSELTAMIVIR],inactive
